In paper PMC11127568 (ACS infectious diseases, 2024):
Where two headings read alike, the source gives them in different places.

Experiments:
[1] = test system: human cell lines (HeLa, HepG2, HEK, and HCT116); assay: Drug cytotoxicity evaluation; format: cell-based; details: 48 h, read-out: IC50 Human cell lines
[2] = test system: B. duncani; assay: microbe, parasite or virus in culture; format: cell-based, Babesia duncani (WA1); details: read-out: IC50 B. duncani
[3] = test system: B. duncani; assay: In vitro drug-drug interaction with atovaquone by isobologram analysis; format: cell-based, Babesia duncani; details: combination with atovaquone; for Mode of Interaction: isobologram analysis
Summary of the method: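 B. duncani WA1 grown in A+ human RBCs, DMEM/F12, 5% hematocrit. […] SYBR Green I lysis read-out (ex 497/em 520 nm). FIC50 = IC50 in combination/IC50 alone, summed; ΣFIC50 <0.8 synergy, 0.8–<1.4 additive, ≥1.4 antagonism. ≥2 independent experiments, triplicates.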

[4] = test system: B. duncani; assay: In vivo efficacy in B. duncani lethal infection model in C3H/HeJ mice; design: species or system mouse (C3H/HeJ); details: for Survival after monotherapy: lethal B. duncani infection, 10 mg/kg oral daily DPI 3 to 7
Summary of the method: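 Female C3H/HeJ mice (6 weeks, 5 per group) were infected intravenously with 1×10³ B. duncani WA1-infected RBCs. Oral gavage was given daily on DPI 3–7 with 100 μl PEG 400 vehicle or test compound at 10 mg/kg. Parasitemia came from Giemsa-stained thin blood smears, with at least 3000 RBCs counted, followed to DPI 84. Survival by Kaplan-Meier.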

[5] = test system: B. microti; assay: In vivo efficacy in B. microti chronic infection model in CB.17/SCID mice; design: species or system mouse (CB.17/SCID); details: SCID mice, 10 mg/kg oral
[6] = B. duncani, 10 mg/kg oral DPI 3 to 7

Structure (SMILES)	Mode of Interaction [3]	IC50 [2]	Survival after monotherapy [4]	also measured
O=C1C(O)=C([C@H]2CC[C@H](c3ccc(Cl)cc3)CC2)C(=O)c2ccccc21 [Atovaquone, reference compound]	–	–	–	IC50 [1]: 5 µM; IC50 ([2]; Babesia duncani, Erythrocyte, in Homo sapiens, 62 h): 0.072 ± 0.006 µM
COc1cc2[nH]c(C)c(-c3ccc(-c4ccc(OC(F)(F)F)cc4)cc3)c(=O)c2cc1Cl [ELQ-596]	additive (0.8 ≤ ΣFIC50 < 1.4 = additive)	0.032 ± 0.0049 µM	–	–
CCOC(=O)OCOc1c(-c2ccc(-c3ccc(OC(F)(F)F)cc3)cc2)c(C)nc2cc(OC)c(Cl)cc12 [ELQ-598]	additive (0.8 ≤ ΣFIC50 < 1.4 = additive)	0.037 ± 0.0022 µM	survival of these mice for the duration of study	Parasites on Giemsa-stained thin-blood smears on monitoring until DPI 84 [4, 6]: no parasites could be detected
COc1cc2[nH]c(C)c(-c3ccc(-c4ccc(OC(F)(F)F)cc4)cc3)c(=O)c2cc1F [ELQ-650]	additive (0.8 ≤ ΣFIC50 < 1.4 = additive)	0.022 ± 0.0049 µM	–	–
CCOC(=O)OCOc1c(-c2ccc(-c3ccc(OC(F)(F)F)cc3)cc2)c(C)nc2cc(OC)c(F)cc12 [ELQ-672]	synergistic	0.057 ± 0.018 µM	animals ultimately succumbing to infection	Mean FIC value (Σ FIC50) ([3]; B. duncani in human red blood cells, fixed ratio method): 0.5; Day parasites emerged [4, 6]: 16 DPI; Parasitemia at DPI 19 [4, 6]: 8%; Day parasites emerged ([5]; vehicle DPI 17): 21 DPI; Day peak parasitemia reached ([5]; vehicle DPI 21): 31 DPI
